# HSF1 inhib: HSF1 inhibition; NIH3T3-HGL HSE-luciferase, MG132-induced, luminescence 8 h; active compounds read low; activity change, negative = inhibition, % at 7.5 µM (by protocol); hit rate 0.77% among 300,000; AID 2098;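 active means more than half of replicate wells show activity change below -50%, luminescence cut by over half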;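 further: luciferase reports HSF-1 transcriptional activity via heat shock element; 0% = median of DMSO wells and -100% = zero luminescence signal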
# Lipid droplet: hepatic lipid droplet formation modulation; AML12 mouse hepatocytes, oleate lipid droplets, BODIPY imaging; inhibition, % at 6.5 µM; hit rate 0.4% among 240,000; AID 1656;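 active means lipid droplet intensity inhibited by at least 50%, with more than 500 cells counted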
#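 Technique: fluorescence imaging, 20x objective, two fields per well / Assay system: AML12 hepatocytes (mouse) / Measure: % inhibition of lipid droplet signal / Doses: 6.5 µM single-point dosing / Incubation: overnight exposure / Reagent: 100 µM oleic acid challenge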
# HSP90 inh: blocks HSP90-mediated luciferase refolding in reticulocyte lysate; Rabbit reticulocyte lysate, luciferase refolding luminescence, 3 h; inhibition, % at 5.6 µM; hit rate 0.91% among 290,000;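 active means inhibition above the screen-wide mean plus 3 SD, computed separately per campaign, cut at about 16% in these data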;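 further: 0% = DMSO wells and 100% = 60 µM geldanamycin wells; inhibitors lower the luminescence because luciferase stays unfolded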
# HSF-1 act: increases HSF-1 driven luciferase reporter signal | NIH3T3-HGL HSF-1 luciferase reporter, MG132, 8 h; 100% = twice DMSO control signal | activation, % at 9 µM | hit rate 1.7% among 300,000 | AID 504408;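 active means mean replicate activation of at least 50% with a set share of replicates each reaching 50%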;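 further: 0% = median of the neutral control wells and 100% = twice that signal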
# HCV NS3 hel inh: HCV NS3 helicase inhibition; NS3 helicase DNA unwinding, Cy5 molecular beacon fluorescence; inhibition, % at 10.9 µM; hit rate 0.56% among 290,000; AID 1800;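 active means inhibition above the mean of all tested compounds plus 3 SD, set per campaign, cut at about 35% in these data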;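 further: 0% = DMSO wells and 100% = thioflavine S control wells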
#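 Material: hepatitis C virus NS3 helicase domain fragment enzyme; measured by: Cy5 fluorescence, 0 and 60 min reads; control set: DMSO and thioflavine S; incubation: 60 min unwinding reaction at 25 °C after ATP addition; read-out basis: % inhibition from 60/0 min fluorescence ratio, DMSO 0%, thioflavine S 100%; repeats: singlicate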
# Active calls of the source: *; nt = no result given. Hits are enriched below; roughly 3.8% of the tested compounds scored in any of these assays.
SMILES,HSF1 inhib,Lipid droplet,HSP90 inh,HSF-1 act,HCV NS3 hel inh
CNC(=O)C1CC(=O)N(c2ccc(OCC(=O)N3CCCC3)cc2)C1 (stereo not drawn),13,-2,-3,54*,2
O=c1[nH]c2ccccc2nc1/C=C/c1ccccc1,62,20,-5,99*,1
CCOc1ccc(/C=C/C(=O)C(C(N)=O)=C2SCCS2)cc1,49,-6,-1,75*,-6
CCNc1nc(NCC)n2c(SCC(=O)Nc3ccccc3)nnc2n1,-3,15,-4,11,7
CCOc1ccc(NS(=O)(=O)c2ccc(C(=O)NCCCN3CCCC3=O)cc2)cc1,4,2,-5,12,0
CC(C)(C)C(=O)Nc1nnc(COc2ccc(Cl)cc2)s1,8,3,9,6,-13
Cn1c2ccccc2c2ncn(CCC3=CCCCC3)c(=O)c21,36,nt,6,61*,1
O=C(N=C1SC2CS(=O)(=O)CC2N1c1ccc(Cl)c(Cl)c1)C1CCCO1 (stereo not drawn),3,-6,-1,0,-2
CCOC(=O)CS(=O)(=O)c1nc(-c2ccccc2)cc(C(F)(F)F)n1,124,nt,9,137*,12
CCC1C/C(=C\c2cc(OC)c(OC)cc2OC)C(=O)/C(=C/c2cc(OC)c(OC)cc2OC)C1 (stereo not drawn),-28,-6,2,-27,-25
C/C(=N\Nc1ccc(C(=O)O)cc1)c1nc2ccccc2n1C,17,-18,2,5,0
N#CCCn1nnc(-c2ccccc2F)n1,-63*,nt,-2,-71,-4
C=C(C)CN(CC)c1nc(N)c(C#N)c(CC#N)c1C#N,69,nt,1,75*,-4
Cn1ncc([N+](=O)[O-])c1C(=O)n1nnc2ccccc21,nt,20,5,nt,18
COc1ccc(-c2cc(-c3ccccc3O)[nH]n2)cc1OC,67,nt,1,106*,-44
CCCn1c(=O)[nH]c(=O)c2c1nc(-c1ccc(OC(F)F)c(OC)c1)n2CCOC,13,0,0,11,1
COc1cc(/C=C2/CCCC(C(=O)C(F)(F)F)=C2O)ccc1O,-12,0,-3,-16,8
CCOc1ccc(NC(=O)c2ccccc2O)cc1,59,-3,1,102*,-6
CCOc1ccc(OCC)c(NC(=O)C2CCN(c3cnccn3)CC2)c1,-8,24,2,-3,14
c1cnc2nc(-c3ccc4c(c3)OCO4)cn2c1,4,-2,1,9,4
Cc1cccc(-c2noc(-c3ccccc3C(=O)NCc3ccco3)n2)c1,29,-1,2,64*,18
S=c1sc2c(Cl)ncnc2n1-c1ccccc1,478,-3,-3,565*,-2
O=C(Nc1ccc(F)cc1)N1CCCCCC1,5,-2,4,7,-8
N=c1sccn1CC(=O)Nc1cc(Cl)ccc1Oc1ccccc1,49,-3,1,79*,-19
CC(NC(=O)c1c(O)c2ccccc2n(C)c1=O)c1ccccc1 (stereo not drawn),12,nt,0,24,-5
SMILES,HSF1 inhib,Lipid droplet,HSP90 inh,HSF-1 act,HCV NS3 hel inh
COc1cc(NC(=O)c2ccc3c(c2)S(=O)(=O)N=C2CCCCCN23)cc(OC)c1,-8,nt,nt,1,nt
Cn1cc(Br)c(C(=O)NN2C(=O)C3C4C=CC(C5CC45)C3C2=O)n1 (stereo not drawn),-5,-10,-2,-1,-2
Cn1c(SCc2nc3ccccc3[nH]2)nnc1-c1cccnc1,-6,nt,-3,-20,-5
O=C(CSc1nnc(-c2ccncc2)n1Cc1ccco1)N1c2ccccc2Sc2ccc(Cl)cc21,63,-14,3,70*,-2
Cc1noc(C)c1S(=O)(=O)N(CC(=O)NCc1ccccc1)c1ccc(C(C)C)cc1,12,-8,4,26,1
CC(C)(C)c1ccc(-c2nc(O)c(CC(=O)O)s2)cc1,-1,-3,15,-16,8
O=C(COc1ccccc1Cl)N1CCc2ccccc21,57,2,1,74*,-3
CCC(=O)Nc1cccc(NC(=S)NC(=O)c2ccccc2)c1,22,-30,-5,54*,0
Cn1c(=O)[nH]c(=O)c2c1nc(NCc1ccco1)n2Cc1ccccc1Cl,7,3,1,5,-11
O=C(NCC1CCCO1)c1nn2c(C(F)(F)F)cc(-c3cc(Br)cs3)nc2c1Br (stereo not drawn),19,-1,1,62*,3
COc1ccc(-n2cc([N+](=O)[O-])c(=O)c3ccc(Cl)cc32)cc1,-66*,nt,nt,-75,nt
COc1ccccc1NC(=O)C(CC(C)C)NC(=O)C1CCCCC1 (stereo not drawn),4,7,5,9,2
COc1cc2[nH]c(=S)nc(NC3CCCC3)c2cc1OC,nt,-2,1,nt,-7
Cc1ccc(N(CC(=O)NCCc2ccc(F)cc2)S(=O)(=O)c2ccc(Cl)c([N+](=O)[O-])c2)c(C)c1,85,14,5,89*,-2
O=C(N1CCOCC1)C12CCC3CC(CC(C3)C1)C2,-54*,nt,2,-64,-12
COc1ccc(C(=O)OCc2csc(C)n2)c(O)c1,26,19,0,65*,5
Cc1ccccc1Nc1nnc(SCc2cc([N+](=O)[O-])cc3c2OCOC3)s1,30,38,0,56*,-5
O=C(CN(c1cccc(C(F)(F)F)c1)S(=O)(=O)c1ccc(Cl)c([N+](=O)[O-])c1)NCc1ccccc1Cl,36,24,-1,66*,4
CN(C(=O)COC(=O)/C=C/c1ccc(S(=O)(=O)N2CCc3ccccc32)cc1)C1CCS(=O)(=O)C1 (stereo not drawn),12,9,-4,30,-5
CC(C)Nc1nc(Cl)nc(N(C#N)CN2C(=O)c3ccccc3S2(=O)=O)n1,83,8,0,118*,-3
Cc1ccc(C(=O)N/N=C\c2ccc([N+](=O)[O-])s2)cn1,-4,-38,0,-6,6
O=C(Nc1cccnc1)c1ccc(-c2ccccc2)cc1,28,5,-5,66*,1
Cc1oc(S(=O)(=O)N(C)C)cc1C(=O)Nc1ccc(Cl)cc1,15,18,2,55*,-1
COC(=O)c1ccc(COc2ccc3ccc(=O)oc3c2)o1,7,-20,0,27,-2
CC1CC(OCC(O)CN2CCOCC2)CC(C)(C)C1 (stereo not drawn),-1,2,0,-6,4
C/C(N)=C(/C#N)C(=O)CSc1nnc(-c2ccccc2Br)o1,70,-9,-1,115*,0
Oc1ccc(/C=C/c2ccc3ccccc3n2)cc1,-20,8,24*,-34,1
CCOC(=O)C/C(N)=N/N(C)c1ncc(C(F)(F)F)cc1Cl,4,5,-1,-1,7
C[C@@H]1C[C@H]2[C@@H]3CCC4=CC(=O)C=C[C@]4(C)[C@@]3(F)[C@@H](O)C[C@]2(C)[C@@]1(O)C(=O)CO,-53*,nt,nt,-61,nt

# Screening results (PubChem)
